Screening data from PubChem BioAssay.
An excerpt weighted towards active compounds, which were near 1.4% of everything screened.
T cell modulator – modulators of CD8 T cell-vesicle binding, primary screen, mouse 2C CD8+ T cells, flow cytometry; response (vesicle binding), % at 7 µM; 2C CD8+ T cell-vesicle binding; active compounds read low; 330,000 tested, 0.068% active;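 active = response, share of CD8 T cells binding vesicles, and their 90th percentile fluorescence all below set limits, cut at about 80% in these data, passing the limit was not always enough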;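 also: values below 100% mean blocked vesicle binding to the CD8+ T cells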
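Test system: purified 2C TCR transgenic mouse naive CD8+ T cells. Probe or stimulus: QL9-peptide-loaded Drosophila micro-vesicles bearing Ld, ICAM-1 and B7-1. Incubation: binding step 1.5 h, 37 °C, antibody labelling 20 min, ice. Measured by: flow cytometry of vesicle-bound cells.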
Myeloid diff MLP – induction of myeloid progenitor differentiation, primary screen, cell-based, flow cytometry, MLPCN library; ER-HoxA9 myeloid progenitors, lysozyme-GFP differentiation; AID 624256, 2012; calls only at 10 µM; 360,000 tested, 1% active;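 active = normalized GFP-positive differentiation at or above the plate's own cutoff, the solvent-only control mean plus 3 SD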;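 also: cells exposed to compound for four days before flow analysis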
Vif imaging – HIV Vif self-association inhibitors, primary screen, imaging, HEK293T, single point | inhibition, % at 7.49 µM | 340,000 tested, 0.35% active | HEK293T cells, Vif self-association by quenched fluorescence, 24 h; in the data active = inhibition above about 50%, passing the limit was not always enough
Casp6 inh – human caspase-6 inhibitors, primary screen, biochemical, VEID-R110 fluorescence, single point, set 2; P55212; purified caspase-6, Z-VEID-R110 cleavage fluorescence; inhibition, % at 12.5 µM; 350,000 tested, 0.53% active; AID 686996, 2013;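 active = mean inhibition across replicates at least about 35%, with every replicate also reaching that limit, limit read from the data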
Target sequence (P55212 24-179 limits assumed): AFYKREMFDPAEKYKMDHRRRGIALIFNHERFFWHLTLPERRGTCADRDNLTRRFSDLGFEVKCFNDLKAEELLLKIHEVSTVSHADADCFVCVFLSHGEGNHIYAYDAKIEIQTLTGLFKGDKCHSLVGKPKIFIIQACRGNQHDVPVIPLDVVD
Target sequence (P55212 194-293 limits assumed): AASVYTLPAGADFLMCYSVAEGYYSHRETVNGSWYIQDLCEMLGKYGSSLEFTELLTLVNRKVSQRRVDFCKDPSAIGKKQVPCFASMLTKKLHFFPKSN
Myeloid diff – inducers of myeloid progenitor differentiation, confirmation, cell-based, GFP/Mac1 flow cytometry, cherry pick 01; shares compounds with Myeloid diff MLP; ER-HoxA9 myeloid progenitors, GFP/Mac1 double-positive flow; calls only; 2,300 tested, 2% active;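 active = share of green or green-and-red cells above 9 and 9% in run 1 or 4 and 3% in run 2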
GFP autofluor – counter-screen for myeloid differentiation promoters: compound fluorescence | shares compounds with Myeloid diff MLP | ER-HoxA9 myeloid progenitors, no estrogen, GFP autofluorescence flow cytometry; vehicle wells 0%, positive control 100% | fluorescence response, % (no concentration beside the values) | 2,300 tested, 7.4% active | AID 651707;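 active = over 5% cells positive for green fluorescent reporter, or over 2% positive for both it and APC stain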
CASP1 counter – human caspase-1 inhibitors, dose response, selectivity assay for caspase-6 inhibitor project, biochemical, Z-YVAD-R110 fluorescence, cherry-pick, set 2. shares compounds with Casp6 inh. purified caspase-1, Z-YVAD-R110 cleavage fluorescence. activity change, negative = inhibition, % at 35 µM. 100 tested, under 10 active;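 active = compounds lowering fluorescence whose fitted half-maximal concentration is no more than twice their top tested dose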
Large screens that a line does not name were inactive (follow-up assays come after a bar, where shown).

COc1ccc(C#Cc2ccc([C@@H]3[C@H](CO)N4CCCCN(C(=O)Cc5ccccc5)C[C@@H]34)cc2)cc1	none (no result: T cell modulator, Myeloid diff MLP, Vif imaging)
Cc1ccc(N=C(/N=C(\N)N[N+](=O)[O-])Nc2ccc(C)cc2)cc1	none | Myeloid diff inactive | GFP autofluor inactive
CC1CCCC(C)N1/N=C/c1c[nH]c2ccc(Br)cc12 (configuration not stated)	none | Myeloid diff inactive | GFP autofluor inactive
CN1CCC(c2c[nH]c3ccc(O)cc23)CC1	none (no result: T cell modulator)
COC(=O)[C@@H]1[C@@H](CO)[C@@H]2Cn3c(ccc(-c4ccccc4F)c3=O)[C@H]1N2Cc1ccccc1	none (no result: T cell modulator, Myeloid diff MLP, Vif imaging)
CN1CCc2cc(O)cc3c2[C@H]1Cc1ccc(O)c(O)c1-3	none
CC(Cc1ccc(O)cc1)NCC(O)c1ccc(O)c(O)c1 (configuration not stated)	Casp6 inh 72.7 (no result: T cell modulator) | CASP1 counter inactive
CCCN1[C@@H]2Cn3c(cccc3=O)[C@H]1[C@@H](C(=O)N(C)C)[C@@H]2CO	none (no result: T cell modulator, Myeloid diff MLP, Vif imaging)
CC(N)Cc1c[nH]c2c1ccc1ccccc12 (configuration not stated)	none | Myeloid diff inactive | GFP autofluor inactive
O=c1c2ccccc2nc(/C=C/c2ccc(O)c(O)c2)n1-c1ccccc1	none | Myeloid diff inactive | GFP autofluor inactive
CN(C/N=C(\N)N[N+](=O)[O-])S(=O)(=O)c1ccccc1	none (no result: Casp6 inh)
O=C(Cc1ccccc1)N1CCCCN2[C@H](CO)[C@H](c3ccc(C#Cc4ccccc4)cc3)[C@@H]2C1	none (no result: T cell modulator, Myeloid diff MLP, Vif imaging)
CN1CCc2cc3c(c4c2C1Cc1ccccc1-4)OCO3 (configuration not stated)	Casp6 inh 84.3 | CASP1 counter inactive
